Compound activity: PubChem, SRMLSC
The full list was thinned out, with hits kept by preference.
HUVEC prolif 384: human endothelial cell proliferation inhibition | HUVEC proliferation, CellTiter-Glo luminescence, 72 h; active compounds read low | viability, % at 10 µM (by protocol) | hit rate 1.1% among 86,000 | AID 648;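 active = viability at or below 30%; inactive = viability above 30%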
H69AR growth 86K: growth inhibitors of human H69AR lung tumor cells; hit rate 6% among 85,000; viability, % at 10 µM; H69AR lung tumor viability, ATP luminescence, 72 h; active compounds read low;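 active = viability at or below 40%; inactive = viability above 40%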;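 also: multidrug resistant small cell line overexpressing MRP-1 efflux transporter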
bCat KO growth: beta-catenin-lacking colon tumor cell growth suppression | HCT116 beta-catenin knockout viability, CellTiter-Glo, 60 h; active compounds read low | viability, % at 10 µM | hit rate 1.5% among 140,000 | AID 818;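 active = viability at or under a set limit, the compound median less 4 SD, cut at about 6% in these data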
Lung fibro prol: blocks proliferation of human lung fibroblasts | viability, % at 10 µM | LL 47 human lung fibroblast viability, ATP luminescence; active compounds read low | hit rate 1.1% among 85,000;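 active = viability at or below 50% in the single dose screen; inactive = viability above 50%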;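 also: compound exposure lasted 72 h before the ATP readout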
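Signal: luminescent ATP detection, CellTiter-Glo; assay system: LL 47 human lung fibroblasts; input: 1,150 cells/well; incubation: overnight cell rest, 72 h compound treatment at 37 °C; measure: % viability versus median cells-only luminescence; medium: IMEM growth medium with 15% fetal bovine serum; dosing: compound addition at 0.1% DMSO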
PTEN del growth: growth suppressors of cells with PTEN tumor suppressor deletion. HCT116 PTEN-null viability, CellTiter-Glo, 60 h; active compounds read low. viability, % at 10 µM. hit rate 1.2% among 140,000;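 active = viability at or below a set limit, 4 SD under the median of all tested compounds, cut at about 3.7% in these data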;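 also: PTEN knockout HCT116 line with beta catenin targeted HCT116 as companion control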
Of the large screens only hits and unclear results are named; the others gave an inactive call.

COc1ccc(C(=O)Nc2nc3c(s2)Cc2cc(OC)ccc2-3)cc1	none
CCN(Cc1ccccc1)c1ccc(/C=N/N=C(N)N)cc1	bCat KO growth 1.4, PTEN del growth 1.7 (no result: HUVEC prolif 384, H69AR growth 86K, Lung fibro prol)
O=C(c1c[nH]c(C(=O)C(Cl)(Cl)Cl)c1)c1ccccc1Cl	H69AR growth 86K 23
O=C(N=Nc1c(O)[nH]c2ccc(Br)cc12)c1cc(-c2cccc3ccccc23)n[nH]1	none (no result: HUVEC prolif 384, H69AR growth 86K, Lung fibro prol)
CCC1Oc2ccc(C)cc2N(CC(=O)N(Cc2cccnc2)Cc2ccc(C)o2)C1=O (stereo unspecified)	none
CCc1nc2sc3c(c2c(=O)n1NC(=O)CCl)CCCC3	H69AR growth 86K 12
CCOC(=O)c1ccccc1NC(=O)COC	none
CCN(CC)S(=O)(=O)c1cccc(-c2nnc(SC(C)C(=O)NCCC3=CCCCC3)o2)c1 (stereo unspecified)	H69AR growth 86K 33
COC(=O)CSC1=C(C#N)C(c2ccsc2)CC(=O)N1 (stereo unspecified)	H69AR growth 86K 38
COCCNC(=S)N/N=C(\C)c1cccc([N+](=O)[O-])c1	none (no result: HUVEC prolif 384, H69AR growth 86K, Lung fibro prol)
CN1C/C(=C/c2cccnc2)C(=O)/C(=C/c2cccnc2)C1	bCat KO growth 2.1, PTEN del growth 2.1 (no result: HUVEC prolif 384, H69AR growth 86K, Lung fibro prol)
CCOC(=O)Cc1csc(NC(=O)c2c(O)c3ccccc3n(CC(C)C)c2=O)n1	H69AR growth 86K 17
Cc1cncn1CCc1nc2c3ccccc3nc(SCC(=O)Nc3cccc(Cl)c3)n2n1	bCat KO growth 5.3, PTEN del growth 1.0 (no result: HUVEC prolif 384, H69AR growth 86K, Lung fibro prol)
COCCCNC(=O)c1cc2c(=O)n(C)c3ccccc3c2n1C	H69AR growth 86K 24
Cc1c(/C=N/NC(=O)C(NC(=O)c2ccc3c(c2)OCO3)C(C)C)c2ccccc2n1C (stereo unspecified)	none (no result: HUVEC prolif 384, H69AR growth 86K, Lung fibro prol)
CC(=O)Nc1nnc(SCc2ccccc2F)s1	none
Cc1ccc(CSCC(=O)NN=C2CCN(C)CC2)cc1	none (no result: HUVEC prolif 384, H69AR growth 86K, Lung fibro prol)
COc1ccccc1NC(=O)COc1ccc(/C=N/NC(=O)CSCc2cc(C)cc(C)c2)cc1	none (no result: HUVEC prolif 384, H69AR growth 86K, Lung fibro prol)
COc1cccc(-c2nc(CS(=O)(=O)CC(=O)Nc3c(C)cccc3C)c(C)o2)c1	H69AR growth 86K 14
Cc1ccc2[nH]c3c(c2c1)CCc1cn[nH]c1-3	H69AR growth 86K 39
CCOC(=O)c1ccc(N=c2sc(C(=O)OC)cc(=O)n2C2CC2)cc1	H69AR growth 86K 34
Cc1c(C(=O)OCCOC(C)C)[nH]c2c1C(=O)CC(c1ccco1)C2 (stereo unspecified)	none
Cc1cc(C)nc(SCc2ccc(C(=O)N/N=C/C3CCCCC3)cc2)n1	none (no result: HUVEC prolif 384, H69AR growth 86K, Lung fibro prol)
COc1cc(NC(=O)Cn2nnc(-c3ccccc3N)n2)cc(OC)c1	H69AR growth 86K 30
N#Cc1sc2nc(N3CCCCC3)c3c(c2c1N)CCCC3	HUVEC prolif 384 7.4, H69AR growth 86K 23
COc1ccc(-n2nnnc2SCC(=O)c2ccc(O)c(O)c2)cc1	H69AR growth 86K 26
COc1ccc(-n2ncc3c(N4CCN(c5cccc(C)c5C)CC4)ncnc32)cc1	HUVEC prolif 384 18, H69AR growth 86K 7.1, Lung fibro prol 24 (no result: bCat KO growth, PTEN del growth)
Cc1cc(=O)[nH]c(N/N=C/c2ccccn2)n1	none (no result: HUVEC prolif 384, H69AR growth 86K, Lung fibro prol)
O=C(CNC(=O)c1ccc(Br)o1)Nc1cccc(-c2cnc3ccccc3n2)c1	H69AR growth 86K 25
O=C(CNC(=O)C(c1ccccc1)c1ccccc1)OCC(=O)c1cccs1	none (no result: HUVEC prolif 384, H69AR growth 86K, Lung fibro prol)
N#Cc1cc2sc3nnc(-c4ccncc4)n3c2cc1C#N	H69AR growth 86K 29, Lung fibro prol 45
C=CCOC(=O)C1=C(C)NC(SCC(=O)Nc2nccs2)=C(C#N)C1c1cccs1 (stereo unspecified)	HUVEC prolif 384 17.9, H69AR growth 86K 28.4
CCC(c1nnnn1CCc1ccccc1)N(Cc1ccco1)Cc1cc2c(C)ccc(C)c2[nH]c1=O (stereo unspecified)	H69AR growth 86K 24
Cc1cc(C)c2c(c1)/C(=C/C(=O)c1ccc(Br)s1)C(=O)N2	HUVEC prolif 384 7.1, H69AR growth 86K 1.8, bCat KO growth 1.8, Lung fibro prol 15, PTEN del growth 1.8
Cn1cc(C(=O)c2ccc(Cl)cc2Cl)cc1C(=O)N/N=C(\N)COc1ccc(F)cc1	H69AR growth 86K 25
COc1ccc(Cn2c(C)c(C)c(C#N)c2NC(=O)Nc2ccc(Cl)cc2)cc1	H69AR growth 86K 35
Oc1ccc(/C=N/n2c(-c3ccco3)csc2=Nc2cccnc2)c(O)c1	none (no result: HUVEC prolif 384, H69AR growth 86K, Lung fibro prol)
COC(=O)c1ccc(N=c2sc(C(=O)OC)cc(=O)n2C)cc1	H69AR growth 86K 24 (no result: bCat KO growth, PTEN del growth)
CC1(C)Cc2ccccc2C(N/N=C/c2ccc(Cl)cc2)=N1	none (no result: HUVEC prolif 384, H69AR growth 86K, Lung fibro prol)
Nc1ccc(O)c(-c2nc3ccccc3s2)c1	PTEN del growth 3.4
Cn1cc(C(=O)c2ccc(Cl)cc2Cl)cc1C(=O)O	none (no result: HUVEC prolif 384, H69AR growth 86K, Lung fibro prol)
Cc1cccc(N2CCN(C(=O)c3ccc(Cl)c(S(=O)(=O)NCc4ccco4)c3)CC2)c1C	H69AR growth 86K 21
CCN(CC)S(=O)(=O)c1ccc(N/N=C/c2cc(OC)c(OC)cc2OC)nc1	none (no result: HUVEC prolif 384, H69AR growth 86K, Lung fibro prol)
Cn1cnnc1Sc1ccc(C(=O)NCCC(c2ccccc2)c2ccccc2)cc1[N+](=O)[O-]	none (no result: HUVEC prolif 384, H69AR growth 86K, Lung fibro prol)
Cc1ccc(S(=O)(=O)NCCCCCC(=O)Nc2cccc(C)c2)cc1	none (no result: HUVEC prolif 384, H69AR growth 86K, Lung fibro prol)
CS(=O)(=O)N1CCN(c2ccc(NC(=O)C(c3ccccc3)c3ccccc3)cc2)CC1	none
Cc1[nH]c2ccc(-c3nnc(SCC(=O)c4ccc(F)cc4)o3)cc2c1C	H69AR growth 86K 26
CCSc1nnc(NC(=O)[C@@H](NC(=O)c2ccc(C(C)(C)C)cc2)C(C)C)s1	none (no result: HUVEC prolif 384, H69AR growth 86K, Lung fibro prol)
CCCC12CN3CCN(CC(C3)/C1=N\NC(=O)c1ccc(C(C)(C)C)cc1)C2	none (no result: HUVEC prolif 384, H69AR growth 86K, Lung fibro prol)
Cc1cccc(C)c1OCC(=O)N=Nc1c(O)[nH]c2ccc(Br)cc12	HUVEC prolif 384 17, H69AR growth 86K 1.9
COc1ccc(OC)c(-n2nnnc2SCC(=O)Nc2nc(C)c(C)s2)c1	H69AR growth 86K 20
CC(C(=O)Nc1sc2c(c1C(=O)NCC1CCCO1)CCC2)N1C(=O)c2ccccc2C1=O (stereo unspecified)	none (no result: HUVEC prolif 384, H69AR growth 86K, Lung fibro prol)
CCOC(=O)c1c(NC(=O)C2COc3ccccc3O2)sc2c1CC(C)(C)NC2(C)C (stereo unspecified)	bCat KO growth 2.3, PTEN del growth 0.7 (no result: HUVEC prolif 384, H69AR growth 86K, Lung fibro prol)
CCN1CCN(c2ncc3c(n2)CC(c2cc(OC)c(OC)c(OC)c2)CC3=O)CC1 (stereo unspecified)	H69AR growth 86K 17
Cc1nn(Cc2c(Cl)cccc2Cl)c(C)c1NC(=O)c1sc2ccccc2c1Cl	none (no result: HUVEC prolif 384, H69AR growth 86K, Lung fibro prol)
O=C(O)c1ccc(Cl)c(S(=O)(=O)NCc2ccco2)c1	none
CCCCN1CCc2c1nc1ccc(Br)cc1c2N	HUVEC prolif 384 13, Lung fibro prol 28
CCOc1cccc(/C=N/Nc2ccc(S(=O)(=O)N(CC)CC)cn2)c1O	bCat KO growth 3.8, PTEN del growth 2.8 (no result: HUVEC prolif 384, H69AR growth 86K, Lung fibro prol)
COc1ccc(Cn2c(C)c(C)c(C#N)c2NC(=O)Nc2cccc(Cl)c2)cc1	H69AR growth 86K 36
CCCCC(CC)Cn1c(O)c(/C=C2\C=NN=C2c2ccccc2)sc1=S (stereo unspecified)	bCat KO growth 2.1, PTEN del growth 1.6 (no result: HUVEC prolif 384, H69AR growth 86K, Lung fibro prol)
CN(C)c1ncnc2c1ncn2C1OC(CO)C(O)C1O (stereo unspecified)	HUVEC prolif 384 15, H69AR growth 86K 6.8, bCat KO growth 5.2, Lung fibro prol 41
CCOC(=O)CS(=O)(=O)c1ccccc1	none
COc1cccc(C2CC(c3ccccc3)Nc3ncnn32)c1 (stereo unspecified)	none
